Laboratory results: ChEMBL document CHEMBL4428100, “Versatile Picklocks To Access All Opioid Receptors: Tuning the Selectivity and Functional Profile of the Cyclotetrapeptide c[Phe-d-Pro-Phe-Trp] (CJ-15,208)” (J Med Chem, 2016)
pEC50, pIC50, pKi: −log10 of the molar value. The source made the active and inactive calls. No cut-off for these calls is given here. Non-standard residues stand in square brackets, D forms with d. Residues, ends and D or L forms follow the SMILES beside them.

What was measured:
[1] = biological target: T1, Kappa-type opioid receptor (Homo sapiens, UniProt P41145); assay: Displacement of [3H]U69,593 from human KOR expressed in HEK293 cell membranes incubated for 90 mins by liquid scintillation counting
Procedure, shortened: (§1)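 Compound (10^-12 to 10^-4 M) incubated 90 min at 25°C in 100 mM Tris-HCl with 0.3% BSA. Cold ligands define nonspecific binding. Filters presoaked in 0.3% polyethylenimine; liquid scintillation counting. Ki from IC50 by Cheng-Prusoff; triplicate.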

[2] = biological target: T2, Delta-type opioid receptor (Homo sapiens, UniProt P41143); assay: Displacement of [3H]diprenorphine from human DOR expressed in HEK293 cell membranes incubated for 90 mins by liquid scintillation counting
Mu-type opioid receptor [3] = biological target: T3, Mu-type opioid receptor (Homo sapiens, UniProt P35372); assay: Displacement of [3H]DAMGO from human MOR expressed in HEK293 cell membranes incubated for 90 mins by liquid scintillation counting; procedure, shortened: as §1
Mu-type opioid receptor [4] = biological target: T3, Mu-type opioid receptor; assay: Displacement of [3H]DAMGO from human MOR expressed in HEK293 cell membranes at […] incubated for 90 mins by liquid scintillation counting
Mus musculus [5] = assay: Effect on circling behavior in mouse model of visceral pain at 0.5 to 10 mg/kg, ip dosed 5 mins before AcOH challenge measured within 6 hrs; assay type: ADME, organism-based; details: in vivo
Mu-type opioid receptor [6] = biological target: T3, Mu-type opioid receptor; assay: Antagonist activity at human MOR expressed in HEK293 cells assessed as reduction of DAMGO-induced inhibition of forskolin-induced cAMP accumulation by EIA method; assay type: functional, cell-based
[7] = biological target: T1, Kappa-type opioid receptor; assay: Antagonist activity at human KOR expressed in HEK293 cells assessed as reduction of U50,488-induced inhibition of forskolin-induced cAMP accumulation by EIA method; assay type: functional, cell-based
Mus musculus [8] = assay: Effect on grooming behavior in mouse model of visceral pain at 0.5 to 10 mg/kg, ip dosed 5 mins before AcOH challenge measured within 6 hrs; assay type: ADME, organism-based; details: in vivo
Mus musculus [9] = assay: Antinociceptive activity in mouse model of visceral pain assessed as reduction in AcOH-induced stretching or writhing responses dosed intraperitoneally 5 mins before AcOH challenge; assay type: functional
Procedure, shortened: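 Mice given 0.6% w/v AcOH in water ip (0.1 ml/10 g). Compound (0.5-10 mg/kg) or vehicle given ip 5 min earlier. Stretching/writhing counted for 10 min after AcOH. 6-8 mice per group, mean ± SEM; ED50 derived from the dose-response; Dunnett test after ANOVA.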

[10] = biological target: T2, Delta-type opioid receptor; assay: Antagonist activity at human DOR expressed in HEK293 cells assessed as reduction of DPDPE-induced inhibition of forskolin-induced cAMP accumulation by EIA method; assay type: functional, cell-based
Procedure, shortened: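 HEK-293 cells stably expressing hDOR, in serum-free medium with 0.5 mM IBMX, exposed 15 min at 37°C to 10 μM forskolin plus 10 μM DPDPE, with or without compound (0.001 nM-100 μM). cAMP by EIA kit. Triplicate determinations; IC50 as mean ± SE of 5-6 independent experiments.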

Mu-type opioid receptor [11] = biological target: T3, Mu-type opioid receptor; assay type: functional, cell-based, HEK293
Mus musculus [12] = assay: Antinociceptive activity in mouse model of visceral pain assessed as reduction in AcOH-induced stretching or writhing responses at 10 mg/kg, ip 5 mins before AcOH challenge and co-administered with 10 mg/kg, ip KOR antagonist norBNI 10 mins before compound dosing; assay type: functional, organism-based
[13] = Stability in mouse serum after 3 hrs by RP-HPLC and ESI-MS analysis; assay type: ADME, cell-free
Procedure, shortened: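 Compound incubated in mouse serum for 3 h to assess enzymatic stability.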

[14] = Toxicity in mouse model of visceral pain assessed as induction of straub tail at 0.5 to 10 mg/kg, ip dosed 5 mins before AcOH challenge measured within 6 hrs; assay type: organism-based; details: in vivo
Mus musculus [15] = assay: Effect on spontaneous locomotor activity in mouse model of visceral pain at 0.5 to 10 mg/kg, ip dosed 5 mins before AcOH challenge measured within 6 hrs; assay type: ADME, organism-based; details: in vivo
Mus musculus [16] = assay: Antinociceptive activity in mouse model of visceral pain assessed as reduction in AcOH-induced stretching or writhing responses at 10 mg/kg, ip 5 mins before AcOH challenge and co-administered with 10 mg/kg, ip DOR antagonist NTD 30 mins before compound dosing; assay type: functional, organism-based
Mus musculus [17] = assay: Antinociceptive activity in mouse model of visceral pain assessed as reduction in AcOH-induced stretching or writhing responses at 10 mg/kg, ip 5 mins before AcOH challenge and co-administered with 30 mg/kg, ip opioid antagonist NLX 15 mins before compound dosing; assay type: functional, organism-based
Mu-type opioid receptor [18] = biological target: T3, Mu-type opioid receptor; assay: Agonist activity at human MOR expressed in HEK293 cells assessed as inhibition of forskolin-induced cAMP accumulation at 10^-12 to 10^-4 M by EIA method; assay type: functional, cell-based
Procedure, shortened: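 Whole HEK-293 cells stably expressing hMOR, in serum-free medium with 0.5 mM IBMX, exposed 15 min at 37°C to 10 μM forskolin with or without compound (0.001 nM-100 μM). cAMP measured by EIA kit. Triplicate determinations; IC50 and Emax (% vehicle) as mean ± SE of 5-6 independent experiments.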

[19] = Antagonist activity against KOR in rabbit vas deferens smooth muscles assessed as inhibition of asimadoline-induced response; details: Oryctolagus cuniculus
Mu-type opioid receptor [20] = biological target: T3, Mu-type opioid receptor; assay: Binding affinity to MOR (unknown origin)
Procedure, shortened: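 Test compounds were run at 10⁻¹²-10⁻⁴ M, incubated 90 min at 25°C in 100 mM Tris-HCl with 0.3% BSA. Nonspecific binding was defined with cold ligand. Filter-trapped radioactivity was counted by liquid scintillation, with filters presoaked in 0.3% polyethylenimine. Assays were run in triplicate. Ki was derived from IC50 by Cheng-Prusoff.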

[21] = biological target: T2, Delta-type opioid receptor; assay: Binding affinity to DOR (unknown origin)
Procedure, shortened: (§2)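 Displacement binding on membranes from HEK-293 cells stably expressing cloned human receptors; radioligand [³H]diprenorphine for DOR, [³H]U69,593 for KOR. Compounds tested at 10⁻¹²–10⁻⁴ M, incubated 90 min at 25°C in 100 mM Tris-HCl with 0.3% BSA. Nonspecific binding defined with cold ligand. Filter-bound radioactivity counted by liquid scintillation. Ki from IC50 via Cheng-Prusoff. Run in triplicate.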

[22] = biological target: T1, Kappa-type opioid receptor; assay: Binding affinity to KOR (unknown origin); procedure, shortened: as §2

T3 sequence (P35372 whole entry): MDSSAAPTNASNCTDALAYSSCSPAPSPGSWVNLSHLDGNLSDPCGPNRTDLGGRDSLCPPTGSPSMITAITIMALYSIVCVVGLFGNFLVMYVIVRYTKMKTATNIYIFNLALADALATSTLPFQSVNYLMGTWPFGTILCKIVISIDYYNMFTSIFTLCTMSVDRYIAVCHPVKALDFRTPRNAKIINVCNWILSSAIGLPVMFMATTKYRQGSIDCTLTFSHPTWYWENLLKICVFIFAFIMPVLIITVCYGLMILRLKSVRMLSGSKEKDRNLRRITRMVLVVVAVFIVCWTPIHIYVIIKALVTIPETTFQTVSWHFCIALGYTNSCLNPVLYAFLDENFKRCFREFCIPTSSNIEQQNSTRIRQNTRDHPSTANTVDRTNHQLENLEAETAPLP
T2 sequence (P41143 whole entry): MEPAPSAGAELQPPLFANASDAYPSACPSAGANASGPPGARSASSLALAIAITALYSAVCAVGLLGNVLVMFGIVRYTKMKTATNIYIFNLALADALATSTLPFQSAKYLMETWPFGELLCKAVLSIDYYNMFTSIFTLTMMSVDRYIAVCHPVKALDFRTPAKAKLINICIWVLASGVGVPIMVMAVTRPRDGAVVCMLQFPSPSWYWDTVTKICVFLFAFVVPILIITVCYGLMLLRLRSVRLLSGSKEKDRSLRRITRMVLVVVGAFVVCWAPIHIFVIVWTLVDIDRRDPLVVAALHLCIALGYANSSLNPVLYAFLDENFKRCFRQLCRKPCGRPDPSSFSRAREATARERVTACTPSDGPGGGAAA
T1 sequence (P41145 whole entry): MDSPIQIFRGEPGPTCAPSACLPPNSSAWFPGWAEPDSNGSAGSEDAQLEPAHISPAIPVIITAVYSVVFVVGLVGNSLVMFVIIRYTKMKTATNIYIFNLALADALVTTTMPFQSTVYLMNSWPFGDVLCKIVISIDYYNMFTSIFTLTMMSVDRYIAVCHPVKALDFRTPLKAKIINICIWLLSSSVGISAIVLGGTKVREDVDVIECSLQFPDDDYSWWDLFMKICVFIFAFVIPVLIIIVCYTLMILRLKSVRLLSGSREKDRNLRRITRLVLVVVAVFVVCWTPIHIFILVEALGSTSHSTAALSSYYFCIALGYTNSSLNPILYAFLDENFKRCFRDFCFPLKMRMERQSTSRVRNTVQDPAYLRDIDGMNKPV

`C[C@H]1NC(=O)[C@H](Cc2c[nH]c3ccccc23)NC(=O)[C@H](Cc2ccccc2)NC(=O)[C@H]2CCCN2C1=O` showed a pKi [1] of under 4.00, a pKi [2] of under 4.00 and a pKi (Mu-type opioid receptor [3]) of under 4.00.

Compound `Cn1cc(C[C@@H]2NC(=O)[C@H](Cc3ccccc3)NC(=O)[C@H]3CCCN3C(=O)[C@H](Cc3ccccc3)NC2=O)c2ccccc21` has an inhibition (Mu-type opioid receptor [4]) of under 50%, a pKi [1] of under 4.00 and a pKi [2] of under 4.00.

With `C[C@@H]1NC(=O)[C@H](Cc2c[nH]c3ccccc23)NC(=O)[C@@H](Cc2ccccc2)NC(=O)[C@H]2CCCN2C1=O` the pKi [1] was under 4.00, the pKi [2] was under 4.00 and the pKi (Mu-type opioid receptor [3]) was under 4.00.

`Cn1cc(C[C@H]2NC(=O)[C@H](Cc3ccccc3)NC(=O)[C@H]3CCCN3C(=O)[C@H](Cc3ccccc3)NC2=O)c2ccccc21` showed a pKi [1] of under 4.00, a pKi [2] of under 4.00 and a pKi (Mu-type opioid receptor [3]) of under 4.00.

In the case of `O=C1NCCC(=O)N2CCC[C@@H]2C(=O)N[C@@H](Cc2ccccc2)C(=O)N[C@H]1Cc1c[nH]c2ccccc12`, the pKi [1] was under 4.00, the Activity (Mus musculus [5]) was “Non-Toxic” and the pKi [2] was under 4.00. The inhibition (Mu-type opioid receptor [6]) was “inactive”, the inhibition [7] was “inactive” and the Activity (Mus musculus [8]) was “Non-Toxic”. The inhibition (Mus musculus [9]) was “Dose-dependent effect”, the ED50 (Mus musculus [9]; ip) was 0.64 mg/kg and the inhibition [10] was “inactive”. For the same compound, the pIC50 (Mu-type opioid receptor [11]) was 8.21, the Activity (Mus musculus [12]) was “Active” and the Stability [13] was “Stable”. For the same compound, the Activity [14] was “Non-Toxic”, the Activity (Mus musculus [15]) was “Non-Toxic” and the Activity (Mus musculus [16]) was “Active”. The pKi (Mu-type opioid receptor [3]) was 8.39 and the Activity (Mus musculus [17]) was “inactive”.

With `O=C1NCCCC(=O)N2CCC[C@@H]2C(=O)N[C@@H](Cc2ccccc2)C(=O)N[C@H]1Cc1c[nH]c2ccccc12` the inhibition (Mu-type opioid receptor [4]) was under 50%, the pKi [1] was under 4.00 and the Activity (Mu-type opioid receptor [18]) was “inactive”. The pKi [2] was 8.51, the inhibition (Mu-type opioid receptor [6]) was “inactive” and the inhibition [7] was “inactive”. The inhibition [10] was “Dose-dependent effect” and the pIC50 (Mu-type opioid receptor [11]) was 6.74.

`O=C1N[C@@H](Cc2ccccc2)C(=O)N2CCC[C@@H]2C(=O)N[C@@H](Cc2ccccc2)C(=O)N[C@H]1Cc1c[nH]c2ccccc12` (cyclo(FWF[dP])) showed a pEC50 [19] of 5.89, a pKi [1] of 7.49 and a pKi [2] of under 4.00. The pIC50 (Mu-type opioid receptor [20]) was 6.59, the pIC50 [21] was 5.59 and the pIC50 [22] was 7.33. For the same compound, the pKi (Mu-type opioid receptor [3]) was 6.90.

Work on `O=C1CNC(=O)[C@H](Cc2ccccc2)NC(=O)[C@@H](Cc2c[nH]c3ccccc23)NC(=O)[C@H]2CCCN2C(=O)[C@H](Cc2ccc(O)cc2)N1` (cyclo(FGY[dP][dW])) yielded an Activity [22] of 1 ×10⁻⁸ M.
